From ChEMBL document CHEMBL2321650, “Novel HldE-K inhibitors leading to attenuated Gram negative bacterial virulence” (J Med Chem, 2013)

Assay: Inhibition of Escherichia coli O18:K1 C7 hldE-K expressed in Escherichia coli BL21 using beta-heptose 7-phosphate as substrate incubated for 30 mins prior to substrate addition measured after 30 mins by luminescence assay
Procedure, shortened: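 E. coli HldE (His-tagged, IPTG-induced, Ni-NTA-purified), 3 nM, preincubated 30 min at room temperature with inhibitor in Hepes pH 7.5, MnCl₂, KCl, 0.012% Triton-X100, DTT, MBP. Reaction with 0.2 μM heptose 7-phosphate and 0.2 μM ATP, 30 min at room temperature. Remaining ATP read by luciferase/luciferin luminescence; 6−10 concentrations fitted to a Langmuir model for IC50.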

Compound | IC50 [µM]
COc1cccc(OC)c1-c1cnnc(NCc2nc3ccc(Cl)cc3s2)n1 | 27
COC(=O)c1ccc2nc(CNc3nncc(-c4c(OC)cccc4OC)n3)sc2c1 | 89
COc1cccc(OC)c1-c1cnnc(NCc2nc3ccccc3[nH]2)n1 | > 300
CCOC(=O)c1sc(CNc2nncc(-c3c(OC)cccc3OC)n2)nc1C | > 300
COc1cccc(OC)c1-c1cnnc(NCc2ccc3ccccc3n2)n1 | > 300
COc1cccc(OC)c1-c1cnnc(NCc2nc(C)c(CCO)s2)n1 | > 300
Cc1oc(-c2ccccc2)nc1C(=O)N(CC(=O)O)Cc1ccccn1 | 51
COc1cccc(OC)c1-c1cnnc(N2CCCCC2c2nc3ccccc3s2)n1 (stereo not given) | > 300
COc1cccc(OC)c1-c1cnnc(NC(C)c2nc(C)c(C)s2)n1 (stereo not given) | 54
COc1cccc(OC)c1-c1cnnc(OCc2nc(C)c(C)s2)n1 | 40
COc1ccc2sc(CNc3nncc(C(C)C)n3)nc2c1 | > 300
COc1cccc(OC)c1-c1cnnc(NCc2cc3ccccc3s2)n1 | > 300
COc1cccc(OC)c1-c1cnnc(NCc2nc3ccccc3n2C)n1 | > 300
COc1cccc(OC)c1-c1cnnc(NCc2cc(C)c(C)o2)n1 | > 300
COc1ccc2sc(CNc3nncc(N4CCCCC4CO)n3)nc2c1 (stereo not given) | > 300
COc1cccc(OC)c1-c1cnnc(NCc2ccccn2)n1 | > 300
COc1cccc(OC)c1-c1cnnc(NCc2cc(C)n(C)n2)n1 | 25
COc1ccc2sc(CNc3nncc(C(C)(C)O)n3)nc2c1 | > 300
COc1cccc(OC)c1-c1cnnc(NCc2nc3ccc(NC(C)=O)cc3s2)n1 | 49
COc1cccc(OC)c1-c1cnnc(NCc2nc3ccccc3o2)n1 | 34
COc1ccc2sc(CNc3nncc(N4[C@H](C)CCC[C@@H]4C)n3)nc2c1 | > 300
COc1cccc(OC)c1-c1cnnc(N(CCC(=O)O)Cc2nc3ccccc3s2)n1 | 46

Stronger by IC50, values ahead:

IC50 [µM] | Compound
15 | COc1cccc(OC)c1-c1cnnc(NCc2nc3ccc(CO)cc3s2)n1
7.6 | COc1cccc(OC)c1-c1cnnc(NCc2nc3cc(NC(C)=O)ccc3s2)n1
6 | COc1cccc(OC)c1-c1cnnc(NCc2nc(C)c(C)s2)n1
5 | COc1cccc(OC)c1-c1cnnc(N(C)Cc2nc(C)c(C)s2)n1
3.4 | COc1cccc(OC)c1-c1cnnc(NCc2nc3ccc(O)cc3s2)n1
2.4 | COc1ccc2sc(CNc3nncc(-c4c(F)cccc4F)n3)nc2c1
2 | COc1cccc(OC)c1-c1cnnc(N(CC(=O)O)Cc2nc3ccccc3s2)n1
1.9 | COc1cccc(OC)c1-c1cnnc(NCc2nc3c(s2)CCCC3)n1
1.6 | COc1cccc(OC)c1-c1cnnc(NCc2nc3cc(Cl)ccc3s2)n1
1.5 | COc1cccc(OC)c1-c1cnnc(NCc2nc3cc(C)ccc3s2)n1
1.4 | COc1cccc(OC)c1-c1cnnc(NCc2nc3cc(N)ccc3s2)n1
1.4 | COc1ccc2sc(CNc3nncc(-c4cc(NC(C)=O)ccc4Cl)n3)nc2c1
1.4 | COc1ccc2sc(CNc3nncc(-c4ccccc4Cl)n3)nc2c1
1.4 | COc1ccc2sc(CNc3nncc(-c4c(C)cc(C#N)cc4C)n3)nc2c1
1.2 | COc1ccc2sc(CNc3nncc(-c4c(C)cc(Br)cc4C)n3)nc2c1
0.89 | COc1ccc2sc(CNc3nncc(-c4c(C)cc(-c5ccc(OC)nc5)cc4C)n3)nc2c1
0.76 | COc1ccc2sc(CNc3nncc(-c4cc(Br)ccc4Cl)n3)nc2c1
0.67 | COc1ccc2sc(CNc3nncc(-c4c(OC)cccc4OC)n3)nc2c1
0.39 | COc1cccc(OC)c1-c1cnnc(NCc2nc3cc(O)ccc3s2)n1
0.32 | COc1ccc2sc(CNc3nncc(-c4c(C)cc(N)cc4C)n3)nc2c1
0.25 | COc1cccc(OC)c1-c1cnnc(NCc2nc3cc(OCC(=O)O)ccc3s2)n1
0.185 | NCCOc1ccc2sc(CNc3nncc(-c4c(Cl)cccc4Cl)n3)nc2c1
0.15 | COc1ccc2sc(CNc3nncc(-c4cc(-c5cccnc5)ccc4Cl)n3)nc2c1
